Laboratory results reported in ChEMBL document CHEMBL1132300, “1,3-Disubstituted benzazepines as novel, potent, selective neuropeptide Y Y1 receptor antagonists” (J Med Chem, 1999).

biological target: T1, Neuropeptide Y receptor type 1 (Homo sapiens, UniProt P25929); assay: In vitro binding affinity towards Neuropeptide Y receptor type 1 was determined as potency to displace [125I]-peptide YY binding to human neuroblastoma SK-N-MC cells; assay type: cell-based
T1 sequence (P25929 whole entry): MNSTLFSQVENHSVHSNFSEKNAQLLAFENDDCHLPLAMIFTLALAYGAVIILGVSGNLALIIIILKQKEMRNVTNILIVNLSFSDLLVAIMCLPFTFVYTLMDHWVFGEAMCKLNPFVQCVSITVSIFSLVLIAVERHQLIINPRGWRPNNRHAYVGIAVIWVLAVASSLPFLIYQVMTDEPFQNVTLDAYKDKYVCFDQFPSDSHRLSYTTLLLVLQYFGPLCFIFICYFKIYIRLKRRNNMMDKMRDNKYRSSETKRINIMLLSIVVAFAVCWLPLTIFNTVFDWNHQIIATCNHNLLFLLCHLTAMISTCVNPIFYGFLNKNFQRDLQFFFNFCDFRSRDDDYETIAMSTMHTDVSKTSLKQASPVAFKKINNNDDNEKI
How it was run: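 Intact SK-N-MC cells grown 2 days, washed with HEPES (20 mM)-buffered Hank's solution pH 7.4 plus 1% BSA, then incubated with 0.1 nM [125I]PYY and varying concentrations of unlabeled compound at 37 °C for 60 min. Washed twice with ice-cold buffer, lysed in 1 N NaOH, gamma-counted. Nonspecific binding defined with 10^-6 M NPY.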

Ki | SMILES
7.3 nM | C/N=C(/Nc1ccc(O)cc1)NC1CCc2ccccc2N(Cc2cccc(NC(=O)NC(C)C)c2)C1=O (stereo not drawn)
56 nM | CC(C)NC(=O)Nc1cccc(CN2C(=O)C(NC(=O)Nc3ccc4ncccc4c3)CCc3ccccc32)c1 (stereo not drawn)
> 10000 nM | O=C(Nc1ccccc1)NC1CCc2ccccc2N(Cc2cccc(NC(=O)N3CCOCC3)c2)C1=O (stereo not drawn)
36 nM | CC(C)NC(=O)Nc1cccc(CN2C(=O)C(N=C(Nc3ccc(O)cc3)NC(C)C)CCc3ccccc32)c1 (stereo not drawn)
240 nM | CC(C)NC(=O)Nc1cccc(CN2C(=O)C(NC(=O)Nc3ccccn3)CCc3ccccc32)c1 (stereo not drawn)
610 nM | CC(C)NC(=O)Nc1cccc(CN2C(=O)C(NC(=O)Nc3ccc(-c4ccccc4)cc3)CCc3ccccc32)c1 (stereo not drawn)
17 nM | CC(C)NC(=O)Nc1cccc(CN2C(=O)C(NC(=O)Nc3ccc4ocnc4c3)CCc3ccccc32)c1 (stereo not drawn)
1400 nM | CC(C)NC(=O)Nc1cccc(CN2C(=O)C(CNC(=O)Nc3ccccc3)CCc3ccccc32)c1 (stereo not drawn)
4100 nM | CC(C)NC(=O)Nc1cccc(CN2C(=O)C(COC(=O)Nc3ccccc3)CCc3ccccc32)c1 (stereo not drawn)
28 nM | CC(C)NC(=O)Nc1cccc(CN2C(=O)C(NC(=O)Nc3ccc4c(c3)OCO4)CCc3ccccc32)c1 (stereo not drawn)
> 10000 nM | CC(C)NC(=O)Nc1cccc(CN2C(=O)C(NC(=O)Nc3cc[nH]n3)CCc3ccccc32)c1 (stereo not drawn)
450 nM | CC(C)NC(=O)Nc1cccc(CN2C(=O)C(OC(=O)Nc3ccccc3)CCc3ccccc32)c1 (stereo not drawn)
7.8 nM | CC(C)NC(=O)Nc1cccc(CN2C(=O)C(NC(=O)Nc3ccc4ccsc4c3)CCc3ccccc32)c1 (stereo not drawn)
3800 nM | CC(C)NC(=O)Cc1cccc(CN2C(=O)C(NC(=O)Nc3ccccc3)CCc3ccccc32)c1 (stereo not drawn)
88 nM | CC(C)NC(=O)Nc1cccc(CN2C(=O)C(NC(=O)Nc3ccc([N+](=O)[O-])cc3)CCc3ccccc32)c1 (stereo not drawn)
56 nM | CC(C)NC(=O)Nc1cccc(CN2C(=O)C(NC(=O)Nc3ccccc3)CCCc3ccccc32)c1 (stereo not drawn)
26 nM | CC(C)NC(=O)Nc1cccc(CN2C(=O)C(NC(=O)Nc3ccc4[nH]ncc4c3)CCc3ccccc32)c1 (stereo not drawn)
780 nM | CC(C)NC(=O)Nc1cccc(CN2C(=O)C(NC(=O)Nc3ccc4c(c3)C(=O)N(C)C4=O)CCc3ccccc32)c1 (stereo not drawn)
7.6 nM | CC(C)NC(=O)Nc1cccc(CN2C(=O)C(NC(=O)Nc3ccccc3F)CCc3ccccc32)c1 (stereo not drawn)
910 nM | O=C(Nc1cccc(CN2C(=O)C(NC(=O)Nc3ccccc3)CCc3ccccc32)c1)NC1CC1 (stereo not drawn)
7300 nM | CNC(=O)Nc1cccc(CN2C(=O)C(NC(=O)Nc3ccccc3)CCc3ccccc32)c1 (stereo not drawn)

Ki | SMILES
2.9 nM | CC(C)NC(=O)Nc1cccc(CN2C(=O)C(/N=C(\N)Nc3ccc(O)cc3)CCc3ccccc32)c1 (stereo not drawn)
13 nM | CC(C)NC(=O)Nc1cccc(CN2C(=O)C(NC(=O)Nc3ccc4sccc4c3)CCc3ccccc32)c1 (stereo not drawn)
470 nM | CC(C)NC(=O)Nc1cccc(CN2C(=O)C(NC(=O)Nc3ccccc3)COc3ccccc32)c1 (stereo not drawn)
18 nM | CC(C)NC(=O)Nc1cccc(CN2C(=O)C(NC(=O)Nc3ccc4c(c3)OCCO4)CCc3ccccc32)c1 (stereo not drawn)
15 nM | C/N=C(/Nc1ccccc1)NC1CCc2ccccc2N(Cc2cccc(NC(=O)NC(C)C)c2)C1=O (stereo not drawn)
> 10000 nM | O=C(Nc1ccccc1)Nc1cccc(CN2C(=O)C(NC(=O)Nc3ccccc3)CCc3ccccc32)c1 (stereo not drawn)
80 nM | COc1ccc(NC(=O)NC2CCc3ccccc3N(Cc3cccc(NC(=O)NC(C)C)c3)C2=O)cc1 (stereo not drawn)
5500 nM | CC(C)NC(=O)Nc1cccc(CN2C(=O)C(NS(=O)(=O)c3ccccc3)CCc3ccccc32)c1 (stereo not drawn)
> 10000 nM | CC(C)NC(=O)Nc1nc(CN2C(=O)C(NC(=O)Nc3ccc(F)cc3F)CCc3ccccc32)cs1 (stereo not drawn)
66 nM | CC(C)NC(=O)Nc1cccc(CN2C(=O)C(NC(=O)Nc3ccc(N(C)C)cc3)CCc3ccccc32)c1 (stereo not drawn)
690 nM | CC(C)NC(=O)Nc1cccc(CN2C(=O)C(NC(=O)Nc3nc4ccccc4s3)CCc3ccccc32)c1 (stereo not drawn)
82 nM | CC(C)NC(=O)Nc1cccc(CN2C(=O)C(NC(=O)Nc3ccc(O)cc3)CCc3ccccc32)c1 (stereo not drawn)
18 nM | CC(C)NC(=O)Nc1cccc(CN2C(=O)C(NC(=O)Nc3ccc4[nH]ccc4c3)CCc3ccccc32)c1 (stereo not drawn)
> 10 nM | COC(=O)Nc1cccc(CN2C(=O)C(NC(=O)Nc3ccccc3)CCc3ccccc32)c1 (stereo not drawn)
86 nM | CC(C)NC(=O)Nc1cccc(CN2C(=O)C(NC(=O)Nc3cc(F)cc(F)c3)CCc3ccccc32)c1 (stereo not drawn)
7.8 nM | CC(C)NC(=O)Nc1cccc(CN2C(=O)C(NC(=O)Nc3ccc(F)cc3F)CCc3ccccc32)c1 (stereo not drawn)
690 nM | CC(C)OC(=O)Nc1cccc(CN2C(=O)C(NC(=O)Nc3ccccc3)CCc3ccccc32)c1 (stereo not drawn)
24 nM | CC(C)NC(=O)Nc1cccc(CN2C(=O)C(NC(=O)Nc3ccc4scnc4c3)CCc3ccccc32)c1 (stereo not drawn)
65 nM | CC(C)NC(=O)Nc1cccc(CN2C(=O)C(N=C(NCCO)Nc3ccc(O)cc3)CCc3ccccc32)c1 (stereo not drawn)
17 nM | CC(C)NC(=O)Nc1cccc(CN2C(=O)C(NC(=O)Nc3ccc4c(c3)CCC4)CCc3ccccc32)c1 (stereo not drawn)
83 nM | CC(C)NC(=O)Nc1cccc(CN2C(=O)C(NC(=O)Nc3ccncc3)CCc3ccccc32)c1 (stereo not drawn)

Ki | SMILES
7.8 nM | CC(C)NC(=O)Nc1cccc(CN2C(=O)C(NC(=O)Nc3ccc4ccoc4c3)CCc3ccccc32)c1 (stereo not drawn)
25 nM | CC(C)NC(=O)Nc1cccc(CN2C(=O)C(NC(=O)Nc3ccc4c(c3)C(=O)NC4=O)CCc3ccccc32)c1 (stereo not drawn)
> 10000 nM | CC(C)NC(=O)Nc1cccc(CN2C(=O)C(NC(=O)c3ccccc3)CCc3ccccc32)c1 (stereo not drawn)
100 nM | CC(C)NC(=O)Nc1cccc(CN2C(=O)C(NC(=O)Nc3cccc(F)c3F)CCc3ccccc32)c1 (stereo not drawn)
1200 nM | CC(C)(C)OC(=O)Nc1cccc(CN2C(=O)C(NC(=O)Nc3ccccc3)CCc3ccccc32)c1 (stereo not drawn)
71 nM | CC(C)NC(=O)Nc1cccc(CN2C(=O)C(NC(=O)Nc3ccc(Cl)cc3)CCc3ccccc32)c1 (stereo not drawn)
140 nM | CC(C)CNC(=O)Nc1cccc(CN2C(=O)C(NC(=O)Nc3ccccc3)CCc3ccccc32)c1 (stereo not drawn)
> 10000 nM | CN(C(=O)OC(C)(C)C)c1cccc(CN2C(=O)C(NC(=O)Nc3ccccc3)CCc3ccccc32)c1 (stereo not drawn)
160 nM | CC(C)NC(=O)Nc1cccc(CN2C(=O)C(NC(=O)Nc3nccs3)CCc3ccccc32)c1 (stereo not drawn)
75 nM | CC(C)(C)NC(=O)Nc1cccc(CN2C(=O)C(NC(=O)Nc3ccccc3)CCc3ccccc32)c1 (stereo not drawn)
43 nM | CC(C)NC(=O)Nc1cccc(CN2C(=O)C(NC(=O)Nc3ccccc3)CCc3ccccc32)c1 (stereo not drawn)
200 nM | CC(C)NC(=O)Nc1cccc(CN2C(=O)C(NC(=O)Nc3ccc(N)cc3)CCc3ccccc32)c1 (stereo not drawn)
140 nM | CC(C)NC(=O)Nc1cccc(CN2C(=O)C(NC(=O)Nc3cnc4ccccc4c3)CCc3ccccc32)c1 (stereo not drawn)
5.1 nM | CC(C)NC(=O)Nc1cccc(CN2C(=O)C(NC(=O)Nc3ccc4ncsc4c3)CCc3ccccc32)c1 (stereo not drawn)
> 10000 nM | Nc1cccc(CN2C(=O)C(NC(=O)Nc3ccccc3)CCc3ccccc32)c1 (stereo not drawn)
7000 nM | CC(C)NC(=O)Nc1cccc(CN2CCCCC(NC(=O)Nc3ccccc3)C2=O)c1 (stereo not drawn)
29 nM | CC(C)NC(=O)Nc1cccc(CN2C(=O)C(NC(=O)Nc3ccc(F)cc3)CCc3ccccc32)c1 (stereo not drawn)
150 nM | CC(C)NC(=O)Nc1cccc(CN2C(=O)C(NC(=O)Nc3nncs3)CCc3ccccc32)c1 (stereo not drawn)
> 10000 nM | NC(=O)Nc1cccc(CN2C(=O)C(NC(=O)Nc3ccccc3)CCc3ccccc32)c1 (stereo not drawn)

SMILES | Ki
CC(C)NC(=O)Nc1cccc(CN2C(=O)C(NC(=O)Oc3ccccc3)CCc3ccccc32)c1 (stereo not drawn) | 2100 nM
O=C(Nc1ccccc1)NC1CCc2ccccc2N(Cc2cccc(NC(=O)Oc3ccccc3)c2)C1=O (stereo not drawn) | > 10000 nM
